Experimental data reported in ChEMBL document CHEMBL3232762, “Synthesis and biological evaluation of a novel sigma-1 receptor antagonist based on 3,4-dihydro-2(1H)-quinolinone scaffold as a potential analgesic” (Eur J Med Chem, 2014).
The source made the active and inactive calls. No cut-off for these calls is given here.

Experiments:
[1] = Displacement of [3H]-DTG from sigma 2 receptor in Dunkin Hartley guinea pig membrane after 120 mins by liquid scintillation counting analysis […]; assay type: cell membranes, Cavia porcellus
[2] = target: Sigma non-opioid intracellular receptor 1 (Cavia porcellus, UniProt Q60492); assay: Displacement of [3H]-(+)-pentazocine from sigma 1 receptor in Dunkin Hartley guinea pig membrane after 180 mins by liquid scintillation counting analysis; assay type: cell membranes
Chain of Sigma non-opioid intracellular receptor 1 (Cavia porcellus, UniProt Q60492) (Q60492 whole entry): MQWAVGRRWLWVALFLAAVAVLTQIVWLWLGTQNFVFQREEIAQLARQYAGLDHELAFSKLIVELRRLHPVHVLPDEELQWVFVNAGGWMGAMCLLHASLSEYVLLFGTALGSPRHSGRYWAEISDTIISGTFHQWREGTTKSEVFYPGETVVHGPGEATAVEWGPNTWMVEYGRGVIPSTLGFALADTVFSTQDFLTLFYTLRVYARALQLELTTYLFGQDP

Cavia porcellus = species: Cavia porcellus; assay: Selectivity ratio of Ki for sigma 2 receptor in Dunkin Hartley guinea pig membrane to Ki for sigma 1 receptor in Dunkin Hartley guinea pig membrane; assay type: cell membranes
Mus musculus [3] = assay: Antinociceptive activity against formalin-induced pain in Kunming mouse assessed as reduction in mean licking and biting time at 80 mg/kg, ip administered 15 mins before fomalin injection measured during first phase of 0 to 5 mins after formalin challenge; assay type: functional; conditions: route intraperitoneal
Mus musculus [4] = assay: Antinociceptive activity against formalin-induced pain in Kunming mouse assessed as reduction in mean licking and biting time at 80 mg/kg, ip administered 15 mins before fomalin injection measured during second phase of 15 to 45 mins after formalin challenge; assay type: functional; conditions: route intraperitoneal
Mus musculus [5] = assay: Antinociceptive activity in ip dosed Kunming mouse assessed as reduction in formalin-induced pain behaviour administered 15 mins before fomalin injection measured during first phase of 0 to 5 mins after formalin challenge; assay type: functional
Summary of the method: (§1)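 Kunming mice (20 ± 2.0 g), 10–12 per group, dosed i.p. in 30% PEG 400 (10 mL/kg) 15 min before intraplantar formalin. Paw licking/biting time was scored in phase I (0–5 min) and phase II (15–45 min). Antinociception (%) = (vehicle licking time − drug licking time)/vehicle licking time × 100. Two-way ANOVA with Newman-Keuls test.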

Mus musculus [6] = assay: Antinociceptive activity in ip dosed Kunming mouse assessed as reduction in formalin-induced pain behaviour administered 15 mins before fomalin injection measured during second phase of 15 to 45 mins after formalin challenge; assay type: functional; summary of the method: as §1
Mus musculus [7] = assay: Antinociceptive activity in Kunming mouse assessed as reduction in formalin-induced pain behaviour at 160 mg/kg, ip administered 15 mins before fomalin injection measured during second phase of 15 to 45 mins after formalin challenge; assay type: functional; summary of the method: as §1
Mus musculus [8] = assay: Antinociceptive activity in Kunming mouse assessed as reduction in formalin-induced pain behaviour at 160 mg/kg, ip administered 15 mins before fomalin injection measured during first phase of 0 to 5 mins after formalin challenge; assay type: functional; summary of the method: as §1
[9] = target: Sigma non-opioid intracellular receptor 1 (Cavia porcellus) (UniProt Q60492); assay: Ratio of Ki for sigma 1 receptor in Dunkin Hartley guinea pig membrane in absence of phenytoin to Ki for sigma 1 receptor in Dunkin Hartley guinea pig membrane in presence of phenytoin; assay type: cell membranes
Chain of Sigma non-opioid intracellular receptor 1 (Cavia porcellus) (Q60492 whole entry): as above

Mus musculus [10] = assay: Antinociceptive activity in Kunming mouse assessed as reduction in formalin-induced pain behaviour at 40 mg/kg, ip administered 15 mins before fomalin injection measured during second phase of 15 to 45 mins after formalin challenge; assay type: functional; summary of the method: as §1
Mus musculus [11] = assay: Antinociceptive activity in Kunming mouse assessed as reduction in formalin-induced pain behaviour at 40 mg/kg, ip administered 15 mins before fomalin injection measured during first phase of 0 to 5 mins after formalin challenge; assay type: functional; summary of the method: as §1
Mus musculus [12] = assay: Antinociceptive activity in Kunming mouse assessed as reduction in formalin-induced pain behaviour at 80 mg/kg, ip administered 15 mins before fomalin injection measured during second phase of 15 to 45 mins after formalin challenge; assay type: functional; summary of the method: as §1
Mus musculus [13] = assay: Antinociceptive activity in Kunming mouse assessed as reduction in formalin-induced pain behaviour at 80 mg/kg, ip administered 15 mins before fomalin injection measured during first phase of 0 to 5 mins after formalin challenge; assay type: functional; summary of the method: as §1
[14] = target: Sigma non-opioid intracellular receptor 1 (Homo sapiens, UniProt Q99720); assay: Binding affinity to sigma 1 receptor (unknown origin)
Chain of Sigma non-opioid intracellular receptor 1 (Homo sapiens, UniProt Q99720) (Q99720 whole entry): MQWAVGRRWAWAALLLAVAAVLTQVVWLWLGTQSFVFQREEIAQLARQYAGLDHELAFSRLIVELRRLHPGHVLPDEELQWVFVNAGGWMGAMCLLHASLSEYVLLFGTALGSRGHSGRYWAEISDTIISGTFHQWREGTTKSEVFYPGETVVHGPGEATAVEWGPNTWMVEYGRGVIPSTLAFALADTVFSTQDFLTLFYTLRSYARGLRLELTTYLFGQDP

SMILES | Ki [1] | Ki [2] | Ratio Ki (Cavia porcellus) | other results
CC1CCN(CCCOc2ccc3c(c2)N(C)C(=O)CC3)CC1 | 311 nM | 40.2 nM | 7.7 | –
Cc1ccc(CN2C(=O)CCc3ccc(OCCCN4CCCCC4)cc32)cc1 | 825 nM | 1.69 nM | 488 | –
O=C1CCc2ccc(OCCCN3CCCCC3)cc2N1 | 288 nM | 89.1 nM | 3.2 | –
CN1C(=O)CCc2ccc(OCCCN3CCCCC3)cc21 | 357 nM | 34.3 nM | 10.4 | –
Cc1cc(OCCN2CCOCC2)nn1-c1ccc2ccccc2c1 | > 2000 nM | 10.5 nM | > 190 | Time (Mus musculus [3]): 8.63 s; Time (Mus musculus [4]): 27.34 s
Cc1ccccc1NC(=N)Nc1ccccc1C [DITOLYLGUANIDINE] | 49.2 nM | – | – | –
O=C1CCc2ccc(OCCCN3CCCC3)cc2N1Cc1ccccc1 | 550 nM | 23.8 nM | 23.1 | –
O=C1CCc2ccc(OCCCN3CCCCC3)cc2N1Cc1ccc(F)cc1 | 1300 nM | 1.22 nM | 1070 | ED50 (Mus musculus [5]): 49.4 mg/kg; inhibition (Mus musculus [5]): Dose-dependent effect; ED50 (Mus musculus [6]): 50.5 mg/kg; inhibition (Mus musculus [6]): Dose-dependent effect; inhibition in vivo at 160 mg/kg (Mus musculus [7]; route intraperitoneal): 98.2%; inhibition in vivo at 160 mg/kg (Mus musculus [8]; route intraperitoneal): 97.6%; Ratio Ki [9]: 0.86; Time (Mus musculus [3]): 12.08 s; inhibition in vivo at 40 mg/kg (Mus musculus [10]; route intraperitoneal): 30.5%; inhibition in vivo at 40 mg/kg (Mus musculus [11]; route intraperitoneal): 33.4%; inhibition in vivo at 80 mg/kg (Mus musculus [12]; route intraperitoneal): 87.7%; inhibition in vivo at 80 mg/kg (Mus musculus [13]; route intraperitoneal): 84.8%; Time (Mus musculus [4]): 36.13 s
CN(C)CCCOc1ccc2c(c1)N(Cc1ccccc1)C(=O)CC2 | 205 nM | 83.2 nM | 2.4 | –
O=C1CCc2ccc(OCCCN3CCN(c4ccccc4)CC3)cc2N1Cc1ccccc1 | > 2000 nM | 341 nM | – | –
O=C(CCCN1CCC(O)(c2ccc(Cl)cc2)CC1)c1ccc(F)cc1 [HALOPERIDOL] | 36.4 nM | – | – | –
O=C1CCc2ccc(OCCCN3CCCCC3)cc2N1Cc1ccccc1 | 662 nM | 1.84 nM | 360 | –
CC1CCN(CCCOc2ccc3c(c2)N(Cc2ccc(F)cc2)C(=O)CC3)CC1 | 960 nM | 0.77 nM | 1250 | inhibition (Mus musculus [7]): Active; inhibition (Mus musculus [8]): Active; Ratio Ki [9]: 0.91; Time (Mus musculus [3]): 34.82 s; inhibition (Mus musculus [10]): Active; inhibition (Mus musculus [11]): Active; inhibition (Mus musculus [12]): Active; inhibition (Mus musculus [13]): Active; Time (Mus musculus [4]): 89.75 s
CC1CCN(CCCOc2ccc3c(c2)NC(=O)CC3)CC1 | 409 nM | 66.7 nM | 6.1 | –
O=C1CCN(CCCOc2ccc3c(c2)N(Cc2ccccc2)C(=O)CC3)CC1 | 1800 nM | 98.2 nM | 18.3 | –
COc1cccc2c1CCC(=O)N2CCCN1CCN(c2cccc(Cl)c2)CC1 | – | – | – | IC50 [14]: 47 nM
Cc1ccc(CN2C(=O)CCc3ccc(OCCCN4CCC(C)CC4)cc32)cc1 | 755 nM | 1.49 nM | 507 | –
CCN(CC)CCCOc1ccc2c(c1)N(Cc1ccccc1)C(=O)CC2 | 97.2 nM | 39.4 nM | 2.5 | –
CN1CCN(CCCOc2ccc3c(c2)N(Cc2ccccc2)C(=O)CC3)CC1 | 161 nM | 4.3 nM | 37.4 | –
CC1CCN(CCCOc2ccc3c(c2)N(Cc2ccccc2)C(=O)CC3)CC1 | 319 nM | 1.1 nM | 290 | –

Continued, in another order:

Ki [1] | Ki [2] | Ratio Ki (Cavia porcellus) | SMILES | other results
1120 nM | 792 nM | 1.4 | O=C1CCc2cc(OCCCN3CCOCC3)ccc2N1Cc1ccccc1 | –
530 nM | 60.2 nM | 8.8 | O=C1CCc2ccc(OCCCCN3CCOCC3)cc2N1Cc1ccccc1 | –
100 nM | 21.6 nM | 4.6 | O=C1CCc2ccc(OCCCN3CCOCC3)cc2N1CCc1ccccc1 | –
2000 nM | 682 nM | – | O=C1CCc2ccc(OCCCCCCN3CCOCC3)cc2N1Cc1ccccc1 | –
> 2000 nM | 852 nM | – | O=C1CCc2cc(OCCCCCCN3CCOCC3)ccc2N1Cc1ccccc1 | –
> 2000 nM | > 2000 nM | – | O=C1CCc2cc(OCCN3CCOCC3)ccc2N1Cc1ccccc1 | –
98.1 nM | 40.2 nM | 2.4 | O=C1CCc2cc(OCCCN3CCOCC3)ccc2N1CCc1ccccc1 | –
> 2000 nM | > 2000 nM | – | O=C1CCc2ccc(OCCN3CCOCC3)cc2N1Cc1ccccc1 | –
> 2000 nM | 195 nM | – | O=C1CCc2cc(OCCCCN3CCOCC3)ccc2N1CCc1ccccc1 | –
1810 nM | 88.4 nM | 20.4 | O=C1CCc2ccc(OCCCCCN3CCOCC3)cc2N1Cc1ccccc1 | –
1200 nM | 44.8 nM | 26.8 | O=C1CCc2ccc(OCCCCN3CCOCC3)cc2N1CCc1ccccc1 | –
471 nM | 14.8 nM | 31.8 | O=C1CCc2ccc(OCCCN3CCOCC3)cc2N1Cc1ccccc1 | –
430 nM | 70.7 nM | 6.1 | O=C1CCc2cc(OCCCCCN3CCOCC3)ccc2N1Cc1ccccc1 | –
260 nM | 22.2 nM | 11.7 | O=C1CCc2cc(OCCCCN3CCOCC3)ccc2N1Cc1ccccc1 | –
